Results: ChEMBL document CHEMBL4680100, “Revisiting the SAR of the Antischistosomal Aryl Hydantoin (Ro 13-3978)” (J Med Chem, 2016)
Values after ≈ are worked out from the molar mass of the structure shown.

How the values were obtained:
[1] = Intrinsic clearance in human liver microsome in presence of NADPH-regenerating system incubated over 60 mins by LC-MS analysis; details: microsomes, 1 h
Androgen receptor [2] = molecular target: T1, Androgen receptor (Homo sapiens, UniProt P10275)
T1 sequence (P10275 whole entry): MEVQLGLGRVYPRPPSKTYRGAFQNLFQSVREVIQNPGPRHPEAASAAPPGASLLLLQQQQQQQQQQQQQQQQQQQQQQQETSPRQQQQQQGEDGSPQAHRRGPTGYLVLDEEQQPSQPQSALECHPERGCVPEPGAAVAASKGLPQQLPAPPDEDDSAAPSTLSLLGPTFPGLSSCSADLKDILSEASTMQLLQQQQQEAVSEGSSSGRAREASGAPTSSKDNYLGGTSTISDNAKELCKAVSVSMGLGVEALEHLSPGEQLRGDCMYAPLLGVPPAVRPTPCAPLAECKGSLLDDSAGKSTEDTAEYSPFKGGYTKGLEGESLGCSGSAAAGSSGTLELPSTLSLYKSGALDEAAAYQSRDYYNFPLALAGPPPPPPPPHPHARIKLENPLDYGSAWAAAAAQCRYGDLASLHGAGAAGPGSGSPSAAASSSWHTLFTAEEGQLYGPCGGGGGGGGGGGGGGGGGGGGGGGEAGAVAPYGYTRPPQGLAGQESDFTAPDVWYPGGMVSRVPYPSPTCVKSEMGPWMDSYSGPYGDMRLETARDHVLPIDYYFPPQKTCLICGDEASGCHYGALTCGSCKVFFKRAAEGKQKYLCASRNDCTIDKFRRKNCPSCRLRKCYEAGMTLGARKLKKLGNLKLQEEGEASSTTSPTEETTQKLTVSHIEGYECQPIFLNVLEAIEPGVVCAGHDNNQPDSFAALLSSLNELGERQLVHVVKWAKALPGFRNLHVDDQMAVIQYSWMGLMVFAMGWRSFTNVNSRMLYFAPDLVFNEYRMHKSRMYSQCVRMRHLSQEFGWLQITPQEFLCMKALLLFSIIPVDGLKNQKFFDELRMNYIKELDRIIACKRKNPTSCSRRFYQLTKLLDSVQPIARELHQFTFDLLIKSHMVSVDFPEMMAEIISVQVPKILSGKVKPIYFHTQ

Albumin = Albumin (Homo sapiens, UniProt P02768); assay: Protein binding in immobilized human serum albumin by HPLC analysis; type: ADME; details: isolated protein
Summary of the method: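 Binding estimated from gradient HPLC retention on a human albumin column, correlated against standard compounds of known protein binding.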

L6 = assay: Cytotoxicity against rat L6 cells assessed as reduction in cell viability at up to 30 uM; type: cell-based
[3] = Octanol/water partition coefficient, logD of the compound at pH 7.4 by HPLC analysis
[4] = Kinetic solubility of compound at pH 6.5 phosphate buffer by nephelometry; type: physicochemical; details: read-out: Kinetic_solubility
Schistosoma mansoni [5] = assay: Antischistosomal activity against juvenile Schistosoma mansoni cercariae infected in mouse assessed as effective dose causing reduction in worm burden; type: functional
[6] = AUC (0 to last) in male Swiss mouse at 100 mg/kg, po administered via gavage measured upto 48 hrs postdose by LC-MS analysis; type: ADME, organism-based; set-up: route oral, dose 100 mg/kg, time <=48; details: in vivo
Schistosoma mansoni [7] = assay: Antischistosomal activity against Schistosoma mansoni infected in NMRI mouse assessed as reduction in total worm burden at 100 mg/kg, po administered as single dose starting on day 49 post-infection and measured at 28 days post treatment relative to control; type: functional; set-up: scale not given: the % may be the effect or the level left; details: time 28 day
Summary of the method: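 S. mansoni-infected NMRI mice treated on day 49 post-infection with a single oral dose, dissolved or suspended in 7% v/v Tween 80, 3% v/v ethanol (10 mL/kg), five mice per group. Sacrificed and dissected 28 d post-treatment; worms counted to give total worm burden reduction versus untreated controls. Kruskal–Wallis test on medians, treatment versus control.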

[8] = Intrinsic clearance in mouse liver microsome in presence of NADPH-regenerating system incubated over 60 mins by LC-MS analysis; details: microsomes, 1 h
[9] = Kinetic solubility of the compound in 0.01 M HCl at pH 2 by nephelometry; type: physicochemical; details: read-out: Kinetic_solubility
[10] = Cmax in male Swiss mouse at 100 mg/kg, po administered via gavage measured upto 48 hrs postdose by LC-MS analysis; type: ADME, organism-based; set-up: route oral, dose 100 mg/kg, time <=48; details: in vivo
Summary of the method: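 Nonfasted male Swiss outbred mice (25–33 g, 7 per compound, fed ad libitum) were gavaged once at 10 mL/kg. Vehicle was 7% v/v Tween 80, 3% v/v ethanol in water, dosed within 1 h of preparation. Blood was drawn 0.25–48 h postdose (n = 2 per time point) into heparin with stabilizer, and plasma was quantified by LCMS. Noncompartmental analysis.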

Schistosoma mansoni [11] = assay: Antischistosomal activity against adult Schistosoma mansoni cercariae infected in mouse assessed as effective dose causing reduction in worm burden; type: functional
Androgen receptor [12] = molecular target: T1, Androgen receptor; details: lapc4
Schistosoma mansoni [13] = assay: Antischistosomal activity against Schistosoma mansoni infected in mouse assessed as effective dose causing reduction in worm burden; type: functional

Sequence of Albumin (P02768 whole entry): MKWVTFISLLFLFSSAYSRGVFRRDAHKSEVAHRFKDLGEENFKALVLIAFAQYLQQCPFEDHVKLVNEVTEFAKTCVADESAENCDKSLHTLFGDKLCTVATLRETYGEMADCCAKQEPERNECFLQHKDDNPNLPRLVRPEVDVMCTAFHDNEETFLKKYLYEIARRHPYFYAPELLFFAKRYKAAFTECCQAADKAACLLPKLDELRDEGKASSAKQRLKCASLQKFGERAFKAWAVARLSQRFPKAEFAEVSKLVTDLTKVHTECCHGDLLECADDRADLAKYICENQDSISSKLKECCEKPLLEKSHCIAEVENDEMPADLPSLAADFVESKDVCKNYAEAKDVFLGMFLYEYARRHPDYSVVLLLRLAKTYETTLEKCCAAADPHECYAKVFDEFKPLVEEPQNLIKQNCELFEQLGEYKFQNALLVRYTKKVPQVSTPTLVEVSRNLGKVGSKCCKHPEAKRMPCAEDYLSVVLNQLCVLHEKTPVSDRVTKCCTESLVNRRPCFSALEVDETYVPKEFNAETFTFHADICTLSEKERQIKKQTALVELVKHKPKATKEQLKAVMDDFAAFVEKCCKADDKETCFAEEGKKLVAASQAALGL

Compound | CLH [1] [µL/min/mg] | IC50 (Androgen receptor [2]) [µM] | PPB (Albumin) [%] | Activity (L6) | logD [3] | solubility kinetic [4] [µg/mL] | ED50 (Schistosoma mansoni [5]) [mg/kg] | AUClast [6] [µM·h] | Activity (Schistosoma mansoni [7]) [%] | CLH [8] [µL/min/mg] | solubility kinetic [9] [µg/mL] | Cmax [10] [µM] | ED50 (Schistosoma mansoni [11]) [mg/kg] | IC50 (Androgen receptor [12]) | ED50 (Schistosoma mansoni [13]) [mg/kg]
CC1(C)NC(=O)N(c2ccc(F)c(C(F)(F)F)c2)C1=O | 8 | 4.4 | 52.1 | Non-Toxic | 2.7 | > 100 | 140 | 2740 | 95 | < 7 | > 100 | 124 | 15 | – | –
CC1(C)C(=O)N(c2ccc(F)c(C(F)(F)F)c2)C(=O)N1CC(N)=O | < 7 | – | 20.3 | Non-Toxic | 2.2 | 50 (≈ 144 µM) | – | – | 25 | < 7 | 50 (≈ 144 µM) | – | – | Not Active | –
COC(=O)C(C)(C)NC(=O)Nc1ccc(F)c(C(F)(F)F)c1 | – | – | – | – | – | – | – | – | – | – | – | – | – | – | 62
